Results from ChEMBL document CHEMBL1275531, “Genomewide expression profiling of cryptolepine-induced toxicity in Saccharomyces cerevisiae” (Antimicrob Agents Chemother, 2008).
Activity calls are given as the source filed them. The calls are words filed in the database; no cut-off is given here.

Assays:
Saccharomyces cerevisiae [1] = assay: Downregulation of PHO5 gene expression in Saccharomyces cerevisiae at 7.5 uM after 15 hrs by microarray analysis relative to untreated control; type: functional
Summary of the method: (§1)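 BY4741Δerg6 cells exposed 15 h to 7.5 or 17 μM; total RNA, 15 μg, used for Cy3/Cy5-dUTP indirect labeling. Arrays prehybridized at 42°C for 45 min, then hybridized in 50% formamide, 5× SSC. Each dose done in duplicate, each RNA hybridized twice with dye swap; treated/untreated fluorescence ratios log-transformed.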

Saccharomyces cerevisiae [2] = assay: Downregulation of glucose catabolic process related gene expression in Saccharomyces cerevisiae; type: functional, organism-based
Summary of the method: (§2)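 Δerg6 cells treated 15 h at 7.5 or 17 μM, with the eight microarray hybridizations pooled. A gene counted as changed when two-tailed Student t test on log-transformed ratios gave P below 0.01 for ratio equal to 1. Genes grouped by GO biological-process category.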

Saccharomyces cerevisiae [3] = assay: Downregulation of FTH1 gene expression in Saccharomyces cerevisiae relative to untreated control; type: functional; summary of the method: as §2
Saccharomyces cerevisiae [4] = assay: Downregulation of FRE1 gene expression in Saccharomyces cerevisiae relative to untreated control; type: functional; summary of the method: as §2
Saccharomyces cerevisiae [5] = assay: Downregulation of fungal type cell wall related gene expression in Saccharomyces cerevisiae; type: functional, organism-based; summary of the method: as §2
Saccharomyces cerevisiae [6] = assay: Cytotoxicity against Saccharomyces cerevisiae BY4741 harboring deltaerg6 mutant gene after 4 hrs; type: functional, organism-based; conditions: BY4741, 4 h
Summary of the method: (§3)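 Growth assay: strains precultured in YPD at 30°C for 15 h, shaking 250 rpm in the dark, then standardized to OD600 0.05 in the same medium. Grown in triplicate with a range of concentrations (methanol stock, diluted before use) under continuous 4 h treatment; growth read as OD600 and inhibitory concentrations taken from the plots.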

Saccharomyces cerevisiae [7] = assay: Upregulation of TPS1 gene expression in Saccharomyces cerevisiae at 17 uM after 15 hrs by qRT-PCR relative to untreated control; type: functional
Summary of the method: (§4)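 qRT-PCR used aliquots of the microarray RNA (treated and untreated Δerg6, 7.5 or 17 μM, 15 h) plus two additional biological replicates. Cycling was 95°C 10 min, then 40 cycles of 95°C 15 s and 60°C 1 min, with a dissociation curve. Genomic DNA 10-fold dilution standard curves; no-template and no-enzyme controls in triplicate; relative expression by ΔΔCT.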

Saccharomyces cerevisiae [8] = assay: Downregulation of FIT3 gene expression in Saccharomyces cerevisiae at 17 uM after 15 hrs by microarray analysis relative to untreated control; type: functional; summary of the method: as §1
Saccharomyces cerevisiae [9] = assay: Downregulation of FIT1 gene expression in Saccharomyces cerevisiae relative to untreated control; type: functional; summary of the method: as §2
Saccharomyces cerevisiae [10] = assay: Downregulation of ARN2 gene expression in Saccharomyces cerevisiae at 7.5 uM after 15 hrs by qRT-PCR relative to untreated control; type: functional; summary of the method: as §4
Saccharomyces cerevisiae [11] = assay: Upregulation of TPS1 gene expression in Saccharomyces cerevisiae at 7.5 uM after 15 hrs by microarray analysis relative to untreated control; type: functional; summary of the method: as §1
Saccharomyces cerevisiae [12] = assay: Upregulation of FET5 gene expression in Saccharomyces cerevisiae relative to untreated control; type: functional; summary of the method: as §2
Saccharomyces cerevisiae [13] = assay: Downregulation of ARN2 gene expression in Saccharomyces cerevisiae at 7.5 uM after 15 hrs by microarray analysis relative to untreated control; type: functional; summary of the method: as §1
Saccharomyces cerevisiae [14] = assay: Downregulation of ARN2 gene expression in Saccharomyces cerevisiae relative to untreated control; type: functional; summary of the method: as §2
Saccharomyces cerevisiae [15] = assay: Downregulation of FRE6 gene expression in Saccharomyces cerevisiae relative to untreated control; type: functional; summary of the method: as §2
Saccharomyces cerevisiae [16] = assay: Downregulation of PHO5 gene expression in Saccharomyces cerevisiae at 17 uM after 15 hrs by microarray analysis relative to untreated control; type: functional; summary of the method: as §1
Saccharomyces cerevisiae [17] = assay: Upregulation of FRE2 gene expression in Saccharomyces cerevisiae relative to untreated control; type: functional; summary of the method: as §2
Saccharomyces cerevisiae [18] = assay: Upregulation of TPS1 gene expression in Saccharomyces cerevisiae at 17 uM after 15 hrs by microarray analysis relative to untreated control; type: functional; summary of the method: as §1
Saccharomyces cerevisiae [19] = assay: Downregulation of SMF3 gene expression in Saccharomyces cerevisiae relative to untreated control; type: functional; summary of the method: as §2
Saccharomyces cerevisiae [20] = assay: Downregulation of FRE5 gene expression in Saccharomyces cerevisiae relative to untreated control; type: functional; summary of the method: as §2
Saccharomyces cerevisiae [21] = assay: Downregulation of PHO5 gene expression in Saccharomyces cerevisiae at 17 uM after 15 hrs by qRT-PCR relative to untreated control; type: functional; summary of the method: as §4
Saccharomyces cerevisiae [22] = assay: Downregulation of stress response related gene expression in Saccharomyces cerevisiae; type: functional, organism-based; conditions: in the assay text read “Upregulation” for “Downregulation”; summary of the method: as §2
Saccharomyces cerevisiae [23] = assay: Upregulation of SMF2 gene expression in Saccharomyces cerevisiae relative to untreated control; type: functional; summary of the method: as §2
Saccharomyces cerevisiae [24] = assay: Downregulation of TIS11 gene expression in Saccharomyces cerevisiae at 7.5 uM after 15 hrs by microarray analysis relative to untreated control; type: functional; summary of the method: as §1
Saccharomyces cerevisiae [25] = assay: Cytotoxicity against Saccharomyces cerevisiae; type: functional; summary of the method: as §3
Saccharomyces cerevisiae [26] = assay: Upregulation of TPS1 gene expression in Saccharomyces cerevisiae at 7.5 uM after 15 hrs by qRT-PCR relative to untreated control; type: functional
Summary of the method: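 BY4741Δerg6 yeast (standardized to OD600 0.05 in YPD after 15-h 30°C preculture) grown with cryptolepine (1 mM methanol stock diluted) for 15 h; total RNA extracted, aliquots from microarray samples plus two additional biological replicates used for qRT-PCR: 95°C 10 min, 40 cycles 95°C 15 s/60°C 1 min, dissociation curve; genomic DNA standard curves; relative expression versus untreated by ΔΔCT.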

Saccharomyces cerevisiae [27] = assay: Cytotoxicity against Saccharomyces cerevisiae BY4741 harboring deltaerg6 mutant gene at <10 uM after 4 hrs; type: functional, organism-based; summary of the method: as §3
Saccharomyces cerevisiae [28] = assay: Downregulation of TIS11 gene expression in Saccharomyces cerevisiae at 17 uM after 15 hrs by microarray analysis relative to untreated control; type: functional; summary of the method: as §1
Saccharomyces cerevisiae [29] = assay: Downregulation of TIS11 gene expression in Saccharomyces cerevisiae at 7.5 uM after 15 hrs by qRT-PCR relative to untreated control; type: functional; summary of the method: as §4
Saccharomyces cerevisiae [30] = assay: Downregulation of ARN1 gene expression in Saccharomyces cerevisiae relative to untreated control; type: functional; summary of the method: as §2
Saccharomyces cerevisiae [31] = assay: Downregulation of acid phosphatase activity related gene expression in Saccharomyces cerevisiae; type: functional, organism-based; summary of the method: as §2
Saccharomyces cerevisiae [32] = assay: Downregulation of FIT3 gene expression in Saccharomyces cerevisiae relative to untreated control; type: functional; summary of the method: as §2
Saccharomyces cerevisiae [33] = assay: Downregulation of FTR1 gene expression in Saccharomyces cerevisiae relative to untreated control; type: functional; summary of the method: as §2
Saccharomyces cerevisiae [34] = assay: Upregulation of HSP26 gene expression in Saccharomyces cerevisiae at 17 uM after 15 hrs by qRT-PCR relative to untreated control; type: functional; summary of the method: as §4
Saccharomyces cerevisiae [35] = assay: Downregulation of FET3 gene expression in Saccharomyces cerevisiae relative to untreated control; type: functional; summary of the method: as §2
Saccharomyces cerevisiae [36] = assay: Downregulation of FIT3 gene expression in Saccharomyces cerevisiae at 7.5 uM after 15 hrs by qRT-PCR relative to untreated control; type: functional; summary of the method: as §4
Saccharomyces cerevisiae [37] = assay: Downregulation of TIS11 gene expression in Saccharomyces cerevisiae at 17 uM after 15 hrs by qRT-PCR relative to untreated control; type: functional; summary of the method: as §4
Saccharomyces cerevisiae [38] = assay: Downregulation of ARN2 gene expression in Saccharomyces cerevisiae at 17 uM after 15 hrs by microarray analysis relative to untreated control; type: functional; summary of the method: as §1
Saccharomyces cerevisiae [39] = assay: Downregulation of FET4 gene expression in Saccharomyces cerevisiae relative to untreated control; type: functional; summary of the method: as §2
Saccharomyces cerevisiae [40] = assay: Downregulation of FIT3 gene expression in Saccharomyces cerevisiae at 17 uM after 15 hrs by qRT-PCR relative to untreated control; type: functional; summary of the method: as §4
Saccharomyces cerevisiae [41] = assay: Cytotoxicity against Saccharomyces cerevisiae JN394 harboring deltarad52 mutant gene after 4 hrs; type: functional, organism-based; conditions: JN394, 4 h; summary of the method: as §3
Saccharomyces cerevisiae [42] = assay: Downregulation of siderophore transport related gene expression in Saccharomyces cerevisiae; type: functional, organism-based; summary of the method: as §2
Saccharomyces cerevisiae [43] = assay: Downregulation of ARN2 gene expression in Saccharomyces cerevisiae at 17 uM after 15 hrs by qRT-PCR relative to untreated control; type: functional; summary of the method: as §4
Saccharomyces cerevisiae [44] = assay: Downregulation of FIT2 gene expression in Saccharomyces cerevisiae relative to untreated control; type: functional; summary of the method: as §2
Saccharomyces cerevisiae [45] = assay: Downregulation of SIT1 gene expression in Saccharomyces cerevisiae relative to untreated control; type: functional; summary of the method: as §2
Saccharomyces cerevisiae [46] = assay: Downregulation of PHO5 gene expression in Saccharomyces cerevisiae at 7.5 uM after 15 hrs by qRT-PCR relative to untreated control; type: functional; summary of the method: as §4
Saccharomyces cerevisiae [47] = assay: Upregulation of HSP26 gene expression in Saccharomyces cerevisiae at 17 uM after 15 hrs by microarray analysis relative to untreated control; type: functional; summary of the method: as §1
Saccharomyces cerevisiae [48] = assay: Downregulation of SMF1 gene expression in Saccharomyces cerevisiae relative to untreated control; type: functional; summary of the method: as §2
Saccharomyces cerevisiae [49] = assay: Upregulation of HSP26 gene expression in Saccharomyces cerevisiae at 7.5 uM after 15 hrs by microarray analysis relative to untreated control; type: functional; summary of the method: as §1
Saccharomyces cerevisiae [50] = assay: Upregulation of HSP26 gene expression in Saccharomyces cerevisiae at 7.5 uM after 15 hrs by qRT-PCR relative to untreated control; type: functional; summary of the method: as §4
Saccharomyces cerevisiae [51] = assay: Downregulation of FIT3 gene expression in Saccharomyces cerevisiae at 7.5 uM after 15 hrs by microarray analysis relative to untreated control; type: functional; summary of the method: as §1

Structure (SMILES): C[n+]1c2ccccc2cc2[n-]c3ccccc3c21.Cl [CRYPTOLEPINE HYDROCHLORIDE]
- fold change (FC) (Saccharomyces cerevisiae [1]): 1.88
- Activity (Saccharomyces cerevisiae [2]): Active
- fold change (FC) (Saccharomyces cerevisiae [3]): 0.53
- fold change (FC) (Saccharomyces cerevisiae [4]): 0.78
- Activity (Saccharomyces cerevisiae [5]): Active
- IC50 (Saccharomyces cerevisiae [6]): 25 µM
- fold change (FC) (Saccharomyces cerevisiae [7]): 1.03
- fold change (FC) (Saccharomyces cerevisiae [8]): 2.36
- fold change (FC) (Saccharomyces cerevisiae [9]): 2.13
- fold change (FC) (Saccharomyces cerevisiae [10]): 4.06
- fold change (FC) (Saccharomyces cerevisiae [11]): 1.24
- fold change (FC) (Saccharomyces cerevisiae [12]): 0.8
- fold change (FC) (Saccharomyces cerevisiae [13]): 2.18
- fold change (FC) (Saccharomyces cerevisiae [14]): 3.01
- fold change (FC) (Saccharomyces cerevisiae [15]): 0.08
- fold change (FC) (Saccharomyces cerevisiae [16]): 2.05
- fold change (FC) (Saccharomyces cerevisiae [17]): 0.13
- fold change (FC) (Saccharomyces cerevisiae [18]): 1.01
- fold change (FC) (Saccharomyces cerevisiae [19]): 1.24
- fold change (FC) (Saccharomyces cerevisiae [20]): 1.01
- fold change (FC) (Saccharomyces cerevisiae [21]): 2.27
- Activity (Saccharomyces cerevisiae [22]): Active
- fold change (FC) (Saccharomyces cerevisiae [23]): 0.09
- fold change (FC) (Saccharomyces cerevisiae [24]): 2.35
- IC20 (Saccharomyces cerevisiae [25]): 7.5 µM
- IC40 (Saccharomyces cerevisiae [25]): 17 µM
- fold change (FC) (Saccharomyces cerevisiae [26]): 0.96
- Activity (Saccharomyces cerevisiae [27]): Active
- fold change (FC) (Saccharomyces cerevisiae [28]): 2.31
- fold change (FC) (Saccharomyces cerevisiae [29]): 3.3
- fold change (FC) (Saccharomyces cerevisiae [30]): 1.07
- Activity (Saccharomyces cerevisiae [31]): Active
- fold change (FC) (Saccharomyces cerevisiae [32]): 3.46
- fold change (FC) (Saccharomyces cerevisiae [33]): 0.49
- fold change (FC) (Saccharomyces cerevisiae [34]): 3.51
- fold change (FC) (Saccharomyces cerevisiae [35]): 1.11
- fold change (FC) (Saccharomyces cerevisiae [36]): 5.57
- fold change (FC) (Saccharomyces cerevisiae [37]): 3.46
- fold change (FC) (Saccharomyces cerevisiae [38]): 3.32
- fold change (FC) (Saccharomyces cerevisiae [39]): 1.79
- fold change (FC) (Saccharomyces cerevisiae [40]): 2.01
- IC50 (Saccharomyces cerevisiae [41]): 20.3 µM
- Activity (Saccharomyces cerevisiae [42]): Active
- fold change (FC) (Saccharomyces cerevisiae [43]): 4.9
- fold change (FC) (Saccharomyces cerevisiae [44]): 1.94
- fold change (FC) (Saccharomyces cerevisiae [45]): 1.57
- fold change (FC) (Saccharomyces cerevisiae [46]): 1.73
- fold change (FC) (Saccharomyces cerevisiae [47]): 3.54
- fold change (FC) (Saccharomyces cerevisiae [48]): 0.35
- fold change (FC) (Saccharomyces cerevisiae [49]): 2.09
- fold change (FC) (Saccharomyces cerevisiae [50]): 2.49
- fold change (FC) (Saccharomyces cerevisiae [51]): 3.3
